According to ChEMBL document CHEMBL4024801, “Synthesis and Structure-Activity Relationship (SAR) Studies of Novel Pyrazolopyridine Derivatives as Inhibitors of Enterovirus Replication” (J Med Chem, 2018):

Tests used:
Coxsackievirus B3 = experiment: Antiviral activity against Coxsackievirus B3 infected in human HeLa-RW cells assessed as protection against virus-induced cytopathic effect after 3 to 4 days by crystal violet staining-based spectrophotometric method; format: functional, cell-based; settings: Enterovirus B
Outline: (§1)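 HeLa-RW cells grown in DMEM with penicillin, streptomycin, glutamine and 10% FBS. They were infected at a low MOI pre-set to give full CPE in 3-4 days. Compound in DMSO was added as serial 2-fold dilutions (7 points), each in triplicate. When control CPE was maximal, cells were fixed with 4% formaldehyde, stained with 0.25% crystal violet and read at OD590. EC50 came from a four-parameter or sigmoidal fit.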

Poliovirus 1 = experiment: Antiviral activity against Poliovirus 1 infected in human HeLa-RW cells assessed as protection against virus-induced cytopathic effect after 3 to 4 days by crystal violet staining-based spectrophotometric method; format: functional, cell-based; settings: Enterovirus C; outline: as §1
Enterovirus A71 = experiment: Antiviral activity against Enterovirus A71 infected in monkey LLC-MK2 cells assessed as protection against virus-induced cytopathic effect after 3 to 4 days by crystal violet staining-based spectrophotometric method; format: functional, cell-based; settings: Enterovirus A
Outline: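 EV-A71 was tested in LLC-MK2 cells grown in DMEM with 10% FBS, penicillin, streptomycin and glutamine, at a low MOI preset to give full CPE in 3–4 days. Compound was dissolved in DMSO and diluted 2-fold, in triplicate. Cells were fixed with formaldehyde when control CPE was maximal, then stained with crystal violet and read at OD590. EC50 came from a 7-point four-parameter or sigmoidal fit.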

Poliovirus 3 = experiment: Antiviral activity against Poliovirus 3 infected in human HeLa-RW cells assessed as protection against virus-induced cytopathic effect after 3 to 4 days by crystal violet staining-based spectrophotometric method; format: functional, cell-based; settings: Enterovirus C; outline: as §1
[1] = Cytotoxicity against human HeLa-RW cells after 3 to 4 days by crystal violet staining-based spectrophotometric method; format: cell-based; settings: hela-rw
Outline: (§2)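 Uninfected cells (HeLa-RW or LLC-MK2, in DMEM with penicillin, streptomycin, glutamine and 10% FBS) were exposed to serial 2-fold compound dilutions for the same period as the CPE assay. They were then fixed with formaldehyde, stained with crystal violet and read by OD590 spectrophotometry to derive CC50. Values are means ± s.d. of 3 experiments, or the average of triplicates in one.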

[2] = Selectivity index, ratio of CC50 for monkey LLC-MK2 cells to EC50 for Enterovirus A71; format: toxicity; settings: read-out: Ratio CC50/EC50
Outline: (§3)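 LLC-MK2 cells in DMEM with 10% FBS were used for both arms. For EC50, cells were infected with EV-A71 at a low MOI giving full CPE in 3–4 days and exposed to 2-fold compound dilutions, in triplicate. For CC50, uninfected cells got 2-fold dilutions for the same period. Both arms were formaldehyde-fixed, crystal violet-stained and read at OD590.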

LLC-MK2 = experiment: Cytotoxicity against monkey LLC-MK2 cells after 3 to 4 days by crystal violet staining-based spectrophotometric method; format: cell-based, Macaca mulatta; settings: rhesus monkey; outline: as §2
[3] = Selectivity index, ratio of CC50 for human HeLa-RW cells to EC50 for Coxsackievirus B3; format: toxicity; settings: read-out: Ratio CC50/EC50
Outline: as §3, with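 “HeLa-RW” for “LLC-MK2”, “CVB3-H3” for “EV-A71”, “triplicate, with a 7-point fit.” for “triplicate.”, “fixed,” for “formaldehyde-fixed,”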

Compound	EC50 (Coxsackievirus B3)	EC50 (Poliovirus 1)	EC50 (Enterovirus A71)	EC50 (Poliovirus 3)	CC50 [1]	selectivity ratio [2]	CC50 (LLC-MK2)	selectivity ratio [3]
CC(C)n1ncc2c(C(=O)Nc3cc(F)cc(F)c3)cc(-c3cccs3)nc21	> 10 µM	> 10 µM	> 10 µM	> 10 µM	–	–	–	–
CC(C)n1ncc2c(C(=O)Nc3ccc(F)cc3)cc(C3CC3)nc21	3.3 µM	> 25 µM	3.2 µM	> 25 µM	10 µM	3.9	12.5 µM	3
CC(C)n1ncc2c(C(=O)N(C)c3ccccn3)cc(-c3cccs3)nc21	> 25 µM	> 10 µM	> 10 µM	> 10 µM	–	–	–	–
CC(C)n1ncc2c(NC(=O)c3cc(-c4cccs4)nc4c3cnn4C(C)C)cc(-c3cccs3)nc21	> 10 µM	> 10 µM	> 10 µM	> 10 µM	–	–	–	–
CC(C)n1ncc2c(C(=O)Nc3ccccc3F)cc(-c3nccs3)nc21	> 10 µM	> 10 µM	> 10 µM	> 10 µM	–	–	–	–
CC(C)n1ncc2c(C(=O)Nc3c(F)cccc3F)cc(-c3cccs3)nc21	3.2 µM	> 25 µM	3.4 µM	> 25 µM	> 200 µM	> 58.8	> 200 µM	> 62.5
CC(C)n1ncc2c(C(=O)Nc3ccc(F)cc3)cc(-c3ccco3)nc21	2.4 µM	> 25 µM	2.6 µM	> 25 µM	> 200 µM	> 76.9	> 200 µM	> 83
CC(C)n1ncc2c(C(=O)Nc3cccc(F)c3F)cc(-c3cccs3)nc21	2.7 µM	> 25 µM	3 µM	> 25 µM	> 200 µM	25	75 µM	> 74.1
CC(C)n1ncc2c(S(=O)(=O)Nc3ccc(F)cc3)cc(-c3cccs3)nc21	> 10 µM	> 10 µM	> 10 µM	> 10 µM	–	–	–	–
CC(C)n1ncc2c(C(=O)Nc3ccccn3)cc(-c3ccccc3)nc21	1.6 µM	> 25 µM	0.7 µM	> 25 µM	18.8 µM	17.9	12.5 µM	11.8
CC(C)n1ncc2c(C(=S)Nc3ccc(F)cc3)cc(-c3cccs3)nc21	> 10 µM	> 10 µM	> 10 µM	> 10 µM	–	–	–	–
CC(C)n1cnc2c(C(=O)Nc3ccc(F)cc3)cc(-c3cccs3)nc21	> 10 µM	> 10 µM	> 10 µM	> 10 µM	–	–	–	–
CC(C)n1ncc2c(C(=O)Nc3ccc(F)cc3)nc(-c3cccs3)nc21	> 10 µM	> 10 µM	> 10 µM	> 10 µM	–	–	–	–
CC(C)n1ncc2c(NS(=O)(=O)c3ccc(F)cc3)cc(-c3cccs3)nc21	> 10 µM	> 10 µM	> 10 µM	> 10 µM	–	–	–	–
CC(C)n1ncc2c(C(=O)Nc3ccc(S(N)(=O)=O)cc3)cc(-c3cccs3)nc21	> 10 µM	> 10 µM	> 10 µM	> 10 µM	–	–	–	–
CC(C)n1ncc2c(C(=O)Nc3ccccc3F)cc(-c3ccncc3)nc21	5.1 µM	> 25 µM	> 10 µM	> 25 µM	37.5 µM	–	45 µM	7.4
CC(C)n1ncc2c(C(=O)Nc3ccccc3C(F)(F)F)cc(-c3cccs3)nc21	> 10 µM	> 10 µM	> 10 µM	> 10 µM	–	–	–	–
CC(C)n1ccc2c(C(=O)Nc3ccncc3)cc(-c3cccs3)nc21	> 10 µM	> 10 µM	> 10 µM	> 10 µM	–	–	–	–
CC(C)n1ncc2c(C(=O)Nc3ccccc3F)cc(-c3cncs3)nc21	3.3 µM	> 25 µM	3.7 µM	> 25 µM	> 200 µM	27	100 µM	> 60.6

Compound	EC50 (Coxsackievirus B3)	EC50 (Poliovirus 1)	EC50 (Enterovirus A71)	EC50 (Poliovirus 3)	CC50 [1]	selectivity ratio [2]	CC50 (LLC-MK2)	selectivity ratio [3]
CC(C)n1ncc2c(C(=O)Nc3ccc(F)cc3)cc(-c3cccs3)nc21	0.7 µM	> 25 µM	0.9 µM	> 25 µM	> 200 µM	> 222	> 200 µM	> 286
CC(C)n1ncc2c(C(=N)Nc3cccnc3)cc(-c3cccs3)nc21	> 10 µM	> 10 µM	> 10 µM	> 10 µM	–	–	–	–
CC(C)n1ncc2c(C(=O)Nc3ccccc3F)cc(-c3cccnc3)nc21	7 µM	> 25 µM	> 10 µM	> 25 µM	37.5 µM	–	50 µM	5.4
CC(C)n1ncc2c(C(=O)Nc3ccc(F)c(F)c3)cc(-c3cccs3)nc21	1.3 µM	> 10 µM	> 25 µM	> 10 µM	> 200 µM	–	> 200 µM	> 154
CC(C)n1ncc2c(C(=O)Nc3cccc(S(N)(=O)=O)c3)cc(C3CC3)nc21	> 10 µM	> 10 µM	> 10 µM	> 10 µM	–	–	–	–
CC(C)n1ncc2c(C(=O)Nc3ccc(F)cc3Br)cc(-c3cccs3)nc21	> 10 µM	> 10 µM	> 10 µM	> 10 µM	–	–	–	–
CC(C)n1ccc2c(C(=O)Nc3ccc(F)cc3)cc(-c3cccs3)nc21	3.1 µM	> 25 µM	> 25 µM	> 25 µM	> 200 µM	–	> 200 µM	> 64.5
CC(C)n1ncc2c(C(=O)Nc3ccncc3)cc(-c3ccsc3)nc21	> 10 µM	> 10 µM	> 10 µM	> 10 µM	–	–	–	–
CC(C)n1nnc2c(C(=O)Nc3ccc(F)cc3)cc(-c3cccs3)nc21	> 10 µM	> 10 µM	> 10 µM	> 10 µM	–	–	–	–
CC(C)n1ncc2c(-c3nc4ccc(F)cc4o3)cc(-c3cccs3)nc21	> 10 µM	> 10 µM	> 10 µM	> 10 µM	–	–	–	–
CC(C)n1ncc2c(C(=O)Nc3ccc(F)cc3F)cc(-c3cccs3)nc21	1.4 µM	> 25 µM	1.6 µM	> 25 µM	> 200 µM	> 125	> 200 µM	> 143
CC(C)n1ncc2c(C(=O)Nc3ccccc3F)cc(-c3ccccn3)nc21	6.9 µM	> 25 µM	> 10 µM	> 25 µM	> 200 µM	–	100 µM	> 29
CC(C)n1ncc2c(C(=O)Nc3ccc(F)cc3)cc(-c3ccsc3)nc21	1.3 µM	> 25 µM	1.4 µM	> 25 µM	25 µM	> 143	> 200 µM	19.2
CC(C)n1ncc2c(C(=O)Nc3ccccc3F)cc(-c3ccccc3)nc21	4.5 µM	> 25 µM	5.7 µM	> 25 µM	37.5 µM	> 35.1	> 200 µM	8.3
CC(C)n1ncc2c(C(=O)Nc3cc(F)ccc3F)cc(-c3cccs3)nc21	2.7 µM	> 25 µM	3.5 µM	> 25 µM	> 200 µM	28.6	100 µM	> 74.1
CC(C)n1ncc2c(C(=O)Nc3ccccn3)cc(C3CC3)nc21	4.7 µM	> 25 µM	4.7 µM	> 25 µM	25 µM	5.3	25 µM	5.3
CC(C)n1ncc2c(C(=N)Nc3ccc(F)cc3)cc(-c3cccs3)nc21	> 10 µM	> 10 µM	> 10 µM	> 10 µM	–	–	–	–
CC(C)n1ncc2c(C(=O)Nc3ccc(C(F)(F)F)cc3)cc(-c3cccs3)nc21	> 25 µM	> 25 µM	> 25 µM	> 25 µM	–	–	–	–
CC(C)n1ncc2c(C(=O)Nc3ccccc3F)cc(-c3cnco3)nc21	> 10 µM	> 10 µM	> 10 µM	> 10 µM	–	–	–	–
